# What was measured:
# OVCAR4 = test: 2D foci assay; format: cell-based, human; conditions: OVCAR4, 50 nM for 8 h, two weeks colony formation, relative to vehicle
# Summary of the method: (§1)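 Cells were seeded at 200 per 60 mm dish and left to attach overnight. They were then exposed for 8 h to test compound (50 nM), DMSO vehicle or paclitaxel (10 nM). Medium was replaced and cells grew drug-free for about two weeks (15 days). Colonies were fixed in 4% paraformaldehyde, stained with 0.05% crystal violet, imaged and counted. There were three biological replicates, compared with vehicle by Dunnett's test.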
# OVCAR3 = test: Cell viability assay; format: cell-based, human; conditions: OVCAR3
# Summary of the method: (§2)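 RPMI1640 (OVCAR3, OVCAR4, MDA-MB-435) or DMEM (OVCAR8, MDA-MB-231) was used, with 10% FBS and penicillin/streptomycin. Cells were STR-validated and kept below 20 passages. Cells were plated at 5000 per well overnight, then given test compound at final 0.95–250 nM (nine levels, 0.5% DMSO) for 72 h at 37 °C. Viability was read by CellTiter-Blue absorbance, and IC50 was taken relative to DMSO. Paclitaxel (0.39–100 nM) was the control, with three biological replicates.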
# MDA-MB-435 = test: Cell viability assay; format: cell-based, human; conditions: MDA-MB-435
# Summary of the method: as §2
# [1] = tested on: female athymic nude (nu/nu) mice; test: 14 day tolerability study, IP every 2 days; format: in vivo, mouse
# Summary of the method: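 Female athymic nude mice (CrTac:NCr-Foxn1nu, 7–8 weeks) were randomized, n = 5 per group. Parent compound was given at 0.1, 0.25, 0.5 or 1.0 mg/kg, or the succinate at molar-equivalent 0.114, 0.285, 0.570 or 1.14 mg/kg. Vehicle was Tween80:Captex200:0.9% saline (8:2:90 v/v). Dosing was IP every 2 days for 14 days. Body weight was recorded every 2 days before dosing, and gross necropsy plus H&E histopathology were done.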
# [2] = tested on: female athymic nude (nu/nu) mice; test: Tolerability study: serum chemistry; format: in vivo, mouse
# Summary of the method: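 Athymic nude mice (n = 5 per group) received test compound or the Tween80:Captex200:saline vehicle IP every 2 days for 14 days. About 2–4 h after the last dose, mice were killed with CO2 and blood was drawn by cardiac puncture. Complete blood counts and serum chemistry were run by a pathology core. Values are given as means ± SD, n = 3–5.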
# OVCAR8 = test: 2D foci assay; format: cell-based, human; conditions: OVCAR8, 50 nM for 8 h, two weeks colony formation, relative to vehicle
# Summary of the method: as §1
# MDA-MB-231 = test: Cell viability assay; format: cell-based, human; conditions: MDA-MB-231
# Summary of the method: as §2
# [3] = 0.114 mg/kg IP every 2 days, 14 days
# [4] = 0.285 mg/kg IP every 2 days, 14 days
# [5] = 0.570 mg/kg IP every 2 days, removed day 13
# [6] = 1.14 mg/kg IP every 2 days, removed at 8 days
smiles,measurement,setting,value
CN1C(=O)[C@]23SS[C@@]1(C)C(=O)N2[C@H]1Nc2ccccc2[C@@]1([C@@]12c4ccccc4N[C@@H]1N1C(=O)[C@]4(C)SS[C@]1(C(=O)N4C)[C@H]2OC(=O)CCC(=O)O)[C@@H]3O [verticillin A succinate],foci formation,OVCAR4,completely abrogated foci formation
same,cytotoxic activity,OVCAR3,pronounced cytotoxic activities
same,cytotoxic activity,MDA-MB-435,pronounced cytotoxic activities
same,early removal of mice,[1]; 0.570 mg/kg IP every 2 days,13 day of treatment
same,early removal of mice,[1]; 1.14 mg/kg IP every 2 days,8 days of treatment
same,tolerability,"[1]; two higher dose levels, 0.570 and 1.14 mg/kg IP every 2 days",poorly tolerated
same,tolerability,"[1]; two lower dose levels, 0.114 and 0.285 mg/kg IP every 2 days, 14 days",well tolerated
same,ALP,[2]; [3],139 ± 9 U/L
same,ALT,[2]; [3],39 ± 6 U/L
same,AST,[2]; [3],88 ± 10 U/L
same,BUN,[2]; [3],20 ± 1 mg/dL
same,GGT,[2]; [3],8 ± 0 U/L
same,albumin,[2]; [3],3.7 ± 0.2 g/dL
same,amylase,[2]; [3],1039 ± 215 U/L
same,calcium,[2]; [3],11.8 ± 0.3 mg/dL
same,cholesterol,[2]; [3],141 ± 12 mg/dL
same,creatine kinase,[2]; [3],160 ± 37 U/L
same,creatinine,[2]; [3],0.43 ± 0.02 mg/dL
same,globulin,[2]; [3],2.1 ± 0.2 g/dL
same,glucose,[2]; [3],225 ± 28 mg/dL
same,lipase,[2]; [3],55 ± 44 U/L
same,phosphorous,[2]; [3],11.7 ± 0.8 mg/dL
same,total bilirubin,[2]; [3],0.3 ± 0.1 mg/dL
same,total protein,[2]; [3],5.8 ± 0.3 g/dL
same,triglyceride,[2]; [3],247 ± 70 mg/dL
same,ALP,[2]; [4],133 ± 19 U/L
same,ALT,[2]; [4],47 ± 13 U/L
same,AST,[2]; [4],125 ± 18 U/L
same,BUN,[2]; [4],15 ± 1 mg/dL
same,GGT,[2]; [4],0 ± 1 U/L
same,albumin,[2]; [4],3.4 ± 0.2 g/dL
same,amylase,[2]; [4],1208 ± 75 U/L
same,calcium,[2]; [4],11.2 ± 0.7 mg/dL
same,cholesterol,[2]; [4],146 ± 13 mg/dL
same,creatine kinase,[2]; [4],214 ± 28 U/L
same,creatinine,[2]; [4],0.42 ± 0.8 mg/dL
same,globulin,[2]; [4],2.0 ± 0.2 g/dL
same,glucose,[2]; [4],235 ± 10 mg/dL
same,lipase,[2]; [4],74 ± 5 U/L
same,phosphorous,[2]; [4],11.9 ± 0.8 mg/dL
same,total bilirubin,[2]; [4],0.3 ± 0.0 mg/dL
same,total protein,[2]; [4],5.4 ± 0.3 g/dL
same,triglyceride,[2]; [4],262 ± 68 mg/dL
same,ALP,[2]; [5],89 ± 13 U/L
same,ALT,[2]; [5],48 ± 25 U/L
same,AST,[2]; [5],254 ± 138 U/L
same,BUN,[2]; [5],24 ± 8 mg/dL
same,GGT,[2]; [5],4 ± 3 U/L
same,albumin,[2]; [5],2.6 ± 0.9 g/dL
same,amylase,[2]; [5],1203 ± 240 U/L
same,calcium,[2]; [5],11.5 ± 0.9 mg/dL
same,cholesterol,[2]; [5],115 ± 23 mg/dL
same,creatine kinase,[2]; [5],1916 ± 1915 U/L
same,creatinine,[2]; [5],0.29 ± 0.05 mg/dL
same,globulin,[2]; [5],2.6 ± 1.1 g/dL
same,glucose,[2]; [5],172 ± 49 mg/dL
same,phosphorous,[2]; [5],15.5 ± 1.4 mg/dL
same,total bilirubin,[2]; [5],0.4 ± 0.1 mg/dL
same,total protein,[2]; [5],5.2 ± 0.4 g/dL
same,triglyceride,[2]; [5],128 ± 38 mg/dL
same,ALP,[2]; [6],74 ± 12 U/L
same,ALT,[2]; [6],121 ± 145 U/L
same,AST,[2]; [6],420 ± 438 U/L
same,BUN,[2]; [6],24 ± 4 mg/dL
same,GGT,[2]; [6],6 ± 4 U/L
same,albumin,[2]; [6],2.4 ± 0.8 g/dL
same,amylase,[2]; [6],1221 ± 520 U/L
same,calcium,[2]; [6],7.2 ± 5.3 mg/dL
same,cholesterol,[2]; [6],111 ± 10 mg/dL
same,creatine kinase,[2]; [6],582 ± 384 U/L
same,creatinine,[2]; [6],0.26 ± 0.05 mg/dL
same,globulin,[2]; [6],2.5 ± 0.8 g/dL
same,glucose,[2]; [6],141 ± 62 mg/dL
same,lipase,[2]; [6],84 ± 64 U/L
same,phosphorous,[2]; [6],12.2 ± 1.0 mg/dL
same,total bilirubin,[2]; [6],0.5 ± 0.3 mg/dL
same,total protein,[2]; [6],4.9 ± 0.4 g/dL
same,triglyceride,[2]; [6],266 ± 160 mg/dL
same,foci formation,OVCAR8,completely abrogated foci formation
same,cytotoxic activity,MDA-MB-231,pronounced cytotoxic activities

# Source: publication PMC10405366 (Molecular pharmaceutics, 2023)
